Results reported in ChEMBL document CHEMBL4689842, “EUbOPEN Chemogenomics Library wave 1” (2021).

Test system: HEK-293T
Experiment: Multiplex assay against HEK293T;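 for Population Tubulin-Different-Phenotype (%): share of the cells with healthy nuclei that show this phenotype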
Format: toxicity, cell-based
Conditions: human
Outline: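 Imaging took place on a CQ1 microscope at 37°C and 5% CO2 once compound had been added to live cells stained at seeding with Hoechst33342, BioTracker Green Microtubule Cytoskeleton Dye, MitoTracker Red and Annexin V Alexa Fluor 680. CellPathfinder machine-learning gating classed cells as Hoechst high-intensity objects or normal cells, classed normal cells as having healthy, pyknosed or fragmented nuclei, and classed pyknosed cells as mitotic or apoptotic. Tubulin, mitochondrial-mass and membrane-permeability phenotypes are per cents of the healthy-nucleus cells.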

[1] = 12 h, 1 µM, compound concentration 1 uM, replicate 1
[2] = 12 h, 1 µM, compound concentration 1 uM, replicate 2
[3] = 12 h, 10 µM, compound concentration 10 uM, replicate 1
[4] = 12 h, 10 µM, compound concentration 10 uM, replicate 2
[5] = 24 h, 1 µM, compound concentration 1 uM, replicate 1
[6] = 24 h, 1 µM, compound concentration 1 uM, replicate 2
[7] = 24 h, 10 µM, compound concentration 10 uM, replicate 1
[8] = 24 h, 10 µM, compound concentration 10 uM, replicate 2
[9] = 48 h, 1 µM, compound concentration 1 uM, replicate 1
[10] = 48 h, 1 µM, compound concentration 1 uM, replicate 2
[11] = 48 h, 10 µM, compound concentration 10 uM, replicate 1
[12] = 48 h, 10 µM, compound concentration 10 uM, replicate 2

CCn1c(-c2nonc2N)nc2cnc(Oc3cccc(NC(=O)c4ccc(OCCN5CCOCC5)cc4)c3)cc21 [GSK-269962A]
Population Apoptotic (%) [1]: 44% | Population Fragmented Nuclei (%) [1]: 14% | Population Healthy Nuclei (%) [1]: 26% | Population Hoechst High Intensity Objects (%) [1]: 17% | Population Membrane Permeable-Phenotype (%) [1]: 3% | Population Mitochondria Different-Phenotype (%) [1]: 75% | Population Mitotic Cells (%) [1]: 55% | Population Normal (%) [1]: 82% | Population Pyknosed Nuclei (%) [1]: 58% | Population Tubulin-Different-Phenotype (%) [1]: 55% | Total Cell Count [1]: 262 | Population Apoptotic (%) [2]: 12% | Population Fragmented Nuclei (%) [2]: 8% | Population Healthy Nuclei (%) [2]: 44% | Population Hoechst High Intensity Objects (%) [2]: 6% | Population Membrane Permeable-Phenotype (%) [2]: 5% | Population Mitochondria Different-Phenotype (%) [2]: 21% | Population Mitotic Cells (%) [2]: 87% | Population Normal (%) [2]: 93% | Population Pyknosed Nuclei (%) [2]: 46% | Population Tubulin-Different-Phenotype (%) [2]: 21% | Total Cell Count [2]: 251 | Population Apoptotic (%) [3]: 61% | Population Fragmented Nuclei (%) [3]: 7% | Population Healthy Nuclei (%) [3]: 20% | Population Hoechst High Intensity Objects (%) [3]: 12% | Population Membrane Permeable-Phenotype (%) [3]: 1% | Population Mitochondria Different-Phenotype (%) [3]: 98% | Population Mitotic Cells (%) [3]: 38% | Population Normal (%) [3]: 87% | Population Pyknosed Nuclei (%) [3]: 72% | Population Tubulin-Different-Phenotype (%) [3]: 100% | Total Cell Count [3]: 284 | Population Apoptotic (%) [4]: 54% | Population Fragmented Nuclei (%) [4]: 4% | Population Healthy Nuclei (%) [4]: 13% | Population Hoechst High Intensity Objects (%) [4]: 7% | Population Membrane Permeable-Phenotype (%) [4]: 0% | Population Mitochondria Different-Phenotype (%) [4]: 100% | Population Mitotic Cells (%) [4]: 45% | Population Normal (%) [4]: 92% | Population Pyknosed Nuclei (%) [4]: 81% | Total Cell Count [4]: 186 | Population Apoptotic (%) [5]: 56% | Population Fragmented Nuclei (%) [5]: 18% | Population Healthy Nuclei (%) [5]: 30% | Population Hoechst High Intensity Objects (%) [5]: 16% | Population Membrane Permeable-Phenotype (%) [5]: 1% | Population Mitochondria Different-Phenotype (%) [5]: 75% | Population Mitotic Cells (%) [5]: 43% | Population Normal (%) [5]: 83% | Population Pyknosed Nuclei (%) [5]: 51% | Population Tubulin-Different-Phenotype (%) [5]: 43% | Total Cell Count [5]: 254 | Population Apoptotic (%) [6]: 11% | Population Fragmented Nuclei (%) [6]: 12% | Population Healthy Nuclei (%) [6]: 61% | Population Hoechst High Intensity Objects (%) [6]: 3% | Population Membrane Permeable-Phenotype (%) [6]: 4% | Population Mitochondria Different-Phenotype (%) [6]: 17% | Population Mitotic Cells (%) [6]: 88% | Population Normal (%) [6]: 96% | Population Pyknosed Nuclei (%) [6]: 26% | Population Tubulin-Different-Phenotype (%) [6]: 31% | Total Cell Count [6]: 267 | Population Apoptotic (%) [7]: 74% | Population Fragmented Nuclei (%) [7]: 12% | Population Healthy Nuclei (%) [7]: 31% | Population Hoechst High Intensity Objects (%) [7]: 12% | Population Membrane Permeable-Phenotype (%) [7]: 4% | Population Mitochondria Different-Phenotype (%) [7]: 96% | Population Mitotic Cells (%) [7]: 25% | Population Normal (%) [7]: 87% | Population Pyknosed Nuclei (%) [7]: 56% | Population Tubulin-Different-Phenotype (%) [7]: 98% | Total Cell Count [7]: 276 | Population Apoptotic (%) [8]: 72% | Population Fragmented Nuclei (%) [8]: 6% | Population Healthy Nuclei (%) [8]: 22% | Population Hoechst High Intensity Objects (%) [8]: 6% | Population Membrane Permeable-Phenotype (%) [8]: 5% | Population Mitochondria Different-Phenotype (%) [8]: 87% | Population Mitotic Cells (%) [8]: 28% | Population Normal (%) [8]: 93% | Population Pyknosed Nuclei (%) [8]: 70% | Population Tubulin-Different-Phenotype (%) [8]: 97% | Total Cell Count [8]: 189 | Population Apoptotic (%) [9]: 56% | Population Fragmented Nuclei (%) [9]: 18% | Population Healthy Nuclei (%) [9]: 23% | Population Hoechst High Intensity Objects (%) [9]: 19% | Population Membrane Permeable-Phenotype (%) [9]: 4% | Population Mitochondria Different-Phenotype (%) [9]: 54% | Population Mitotic Cells (%) [9]: 43% | Population Normal (%) [9]: 80% | Population Pyknosed Nuclei (%) [9]: 58% | Population Tubulin-Different-Phenotype (%) [9]: 45% | Total Cell Count [9]: 255 | Population Apoptotic (%) [10]: 41% | Population Fragmented Nuclei (%) [10]: 20% | Population Healthy Nuclei (%) [10]: 66% | Population Hoechst High Intensity Objects (%) [10]: 3% | Population Membrane Permeable-Phenotype (%) [10]: 5% | Population Mitochondria Different-Phenotype (%) [10]: 12% | Population Mitotic Cells (%) [10]: 58% | Population Normal (%) [10]: 96% | Population Pyknosed Nuclei (%) [10]: 12% | Population Tubulin-Different-Phenotype (%) [10]: 30% | Total Cell Count [10]: 329 | Population Apoptotic (%) [11]: 80% | Population Fragmented Nuclei (%) [11]: 18% | Population Healthy Nuclei (%) [11]: 40% | Population Hoechst High Intensity Objects (%) [11]: 11% | Population Membrane Permeable-Phenotype (%) [11]: 1% | Population Mitochondria Different-Phenotype (%) [11]: 97% | Population Mitotic Cells (%) [11]: 19% | Population Normal (%) [11]: 88% | Population Pyknosed Nuclei (%) [11]: 41% | Population Tubulin-Different-Phenotype (%) [11]: 97% | Total Cell Count [11]: 286 | Population Apoptotic (%) [12]: 82% | Population Fragmented Nuclei (%) [12]: 5% | Population Healthy Nuclei (%) [12]: 56% | Population Hoechst High Intensity Objects (%) [12]: 7% | Population Mitochondria Different-Phenotype (%) [12]: 89% | Population Mitotic Cells (%) [12]: 17% | Population Normal (%) [12]: 92% | Population Pyknosed Nuclei (%) [12]: 38% | Population Tubulin-Different-Phenotype (%) [12]: 99% | Total Cell Count [12]: 192
